Laboratory results as given in the RNAGym collection of RNA variant scans (doi:10.1002/anie.201605470).

B1: Osa-1-4 twister ribozyme (parent)
chain: CCGCCUAACACUGCCAAUGCCGGUCCCAAGCCCGGAUAAAAGUGGAGGGGGCGG

Variants of: B1
Assay: self-cleavage, relative activity (ratio to wild type); higher = more cleavage; co-transcriptional
Method in brief: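 The 48 positions downstream of the cleavage site in a 54-nucleotide Oryza sativa twister ribozyme template were synthesised at 97 % wild-type base and 1 % of each other base. The template was transcribed in vitro at 37 °C for 2 h, with self-cleavage allowed during transcription. Reads with or without upstream sequence after deep sequencing marked cleavage status, and relative activity is fraction cleaved normalised to wild type.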

Variant | self-cleavage
A41C G34A | 0.76
A41C G34U | 0.73
A41C C26A | 0.06
A41C C26U | 0.8
A41C C26G | 0.09
A41G C15A | 0.18
A41G C15G | 0.28
A41G C15U | 0.22
A41C C31A | 0.04
A41C C31U | 0.8
A41C C31G | 0.09
A41G U24G | 0.04
A41G U24C | 0.07
A41G U24A | 0.07
A41C G51C | 0.07
A41C G51A | 0.28
A41C G51U | 0.16
A41C C15G | 0.14
A41C C15A | 0.27
A41C C15U | 0.36
A41G C25U | 0.16
A41G C25A | 0.07
A41G C25G | 0.06
A41C U12A | 0.97

Variant | self-cleavage
A41C U12C | 0.55
A41C U12G | 0.8
A41C C20U | 0.95
A41C C20A | 0.92
A41C C20G | 0.13
A41C G50U | 1
A41C G50A | 0.37
A41C G50C | 0.93
A41U G42U | 0.15
A41U G42C | 0.2
A41U G42A | 0.35
A41G U37A | 0.86
A41G U37G | 0.87
A41G U37C | 0.59
A41G U12G | 0.21
A41G U12C | 0.78
A41G U12A | 0.87
A41C C27A | 0.13
A41C C27G | 0.06
A41C C27U | 0.12
A41G C14U | 0.24
A41G C14G | 0.14
A41G C14A | 0.07
A41G C31A | 0.04

Variant | self-cleavage
A41G C31G | 0.11
A41G C31U | 0.17
A41C C52G | 1.04
A41C C52A | 0.94
A41C C52U | 1.03
A41U A8C | 0.07
A41U A8U | 0.25
A41U A8G | 0.41
A41C G30U | 0.04
A41C G30A | 0.05
A41C G30C | 0.05
A41G C52A | 0.84
A41G C52G | 0.84
A41G C52U | 0.88
A41C C14G | 0.15
A41C C14A | 0.07
A41C C14U | 0.22
A41U G44U | 0.87
A41U G44C | 0.98
A41U G44A | 0.88
A41U G47A | 0.27
A41U G47U | 0.25
A41U G47C | 0.11
A41G G49U | 0.07

Variant | self-cleavage
A41G G49A | 0.08
A41G G49C | 0.06
A41C U37C | 1
A41C U37A | 0.92
A41C U37G | 1.02
A41U C26A | 0.06
A41U C26U | 0.93
A41U C26G | 0.11
A41U A7U | 0.11
A41U A7G | 0.31
A41U A7C | 0.03
A41U C32A | 0.1
A41U C32U | 0.17
A41U C32G | 0.18
A41C C33U | 0.7
A41C C33G | 0.09
A41C C33A | 0.13
A41U G13U | 0.03
A41U G13C | 0.03
A41U G13A | 0.14
A41C U43C | 0.22
A41C U43G | 0.12
A41C U43A | 0.45
A41G G19A | 0.17

Variant | self-cleavage
A41G G19C | 0.08
A41G G19U | 0.09
A41G G45U | 0.09
A41G G45C | 0.05
A41G G45A | 0.09
A41C C21U | 1.04
A41C C21A | 0.45
A41C C21G | 0.08
A40U U24A | 0.06
A40U U24C | 0.09
A40U U24G | 0.03
A41U G35A | 0.83
A41U G35U | 0.87
A41U G35C | 0.77
A41U G22A | 1
A41U G22U | 0.85
A41U G22C | 0.1
A41C G45U | 0.11
A41C G45C | 0.06
A41C G45A | 0.13
A41U G34C | 0.47
A41U G34A | 0.82
A41U G34U | 0.74
A41U C9G | 0.79

Variant | self-cleavage
A41U C9U | 0.78
A41U C9A | 0.42
A41G G51U | 0.12
A41G G51A | 0.41
A41G G51C | 0.09
A41G G34U | 0.18
A41G G34C | 0.16
A41G G34A | 0.41
A41G G50A | 0.34
A41G G50C | 0.77
A41G G50U | 0.91
A40U U43A | 0.18
A40U U43C | 0.13
A40U U43G | 0.1
A41C U18A | 0.92
A41C U18C | 0.8
A41C U18G | 0.85
A41G G42C | 0.37
A41G G42A | 0.72
A41G G42U | 0.44
A41C U24C | 0.1
A41C U24A | 0.13
A41C U24G | 0.03
A41G C9G | 0.22

Variant | self-cleavage
A41G C9A | 0.08
A41G C9U | 0.11
A41U G30A | 0.06
A41U G30C | 0.04
A41U G30U | 0.04
A41U G45U | 0.12
A41U G45A | 0.25
A41U G45C | 0.06
A41C C25G | 0.08
A41C C25A | 0.08
A41C C25U | 0.8
A41C G22U | 0.49
A41C G22A | 0.8
A41C G22C | 0.05
A41U C27A | 0.18
A41U C27G | 0.08
A41U C27U | 0.16
A41C G53U | 0.28
A41C G53A | 0.73
A41C G53C | 0.08
A41G G48A | 0.08
A41G G48U | 0.05
A41G G48C | 0.08
